As a reminder, the inhibition is the change of the read-out against control, counted positive when it falls.

Calls of active or inactive are those of the source. The calls are words filed in the database; no cut-off is given here.

Assay [1] deals with Vero. Nature of the assay: Inhibition of MPA effect on viral RNA in HTNV 76-118-infected Vero E6 cells at 35 uM. In kind it is functional, cell-based. The following applies: Hantaan virus.
Assay [2] concerns Vero. Nature of the assay: Inhibition of 40 ug/ml RBV-induced depression in intracellular GTP level in Vero E6 cells at 35 uM after 24 h. It is filed as functional, cell-based. The following applies: Chlorocebus sabaeus. Put shortly: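 Vero E6 cells were treated for 24 h with 40 μg/ml RBV, with or without 10 μg/ml guanosine. Acid-soluble (perchloric acid) extracts were run on SAX HPLC, and GTP and ATP were quantified by UV at 260 nm. Values are the mean of three measurements.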

The test system of assay [3] is Vero. Nature of the assay: Inhibition of 1 ug/ml RBV-induced depression in intracellular GTP level in Vero E6 cells at 35 uM after 24 h. It is filed as functional, cell-based. Conditions: Chlorocebus sabaeus.
Assay [4] deals with Vero. The experiment in a line: Increase in GTP level in Vero E6 cells at 35 uM after 24 hr relative to control. It is filed as functional, Chlorocebus sabaeus. The gist of the method: (§1)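 Confluent 3-day-old Vero E6 cells incubated at 37°C with drug: 10 μg/ml RBV or 2.5 μg/ml MPA over a 0–72 h time course; RBV for 4 h; 10 μg/ml guanosine for 24 h. Ice-cold 0.5 M perchloric acid extracts neutralized with KOH, then SAX HPLC with an NH4H2PO4 gradient from pH 2.8 to 3.7. GTP and ATP read at 260 nm; mean of three measurements.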

The test system of assay [5] is Vero. The experiment in a line: Effect on metabolism of 10 ug/ml RBV in Vero E6 cells assessed as RBV-MP concentration at 10 ug/ml after 24 h. In kind it is functional, Chlorocebus sabaeus. Put shortly:
(§2)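 Vero E6 cells were given [3H]RBV for 24 h at 37°C, alone or with added MPA (experiment 1) or guanosine (experiment 2). Perchloric acid extracts were resolved on SAX HPLC, and RBV-MP and RBV-TP were quantified by counting 1-min fractions. Values are the mean ± SD of three measurements, and the experiment was repeated twice.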

Assay [6] concerns Vero. Nature of the assay: Effect on metabolism of 40 ug/ml RBV in Vero E6 cells assessed as RBV-MP concentration at 10 ug/ml after 24 h. In kind it is functional, Chlorocebus sabaeus. Put shortly:
as §2

Assay [7] concerns Vero. The experiment in a line: Effect on metabolism of 10 ug/ml RBV in Vero E6 cells assessed as RBV-TP concentration at 10 ug/ml after 24 h. It is filed as functional, Chlorocebus sabaeus. The gist of the method: as §2
Assay [8] relates to Vero. The experiment in a line: Effect on metabolism of 40 ug/ml RBV in Vero E6 cells assessed as RBV-TP concentration at 10 ug/ml after 24 h. In kind it is functional, Chlorocebus sabaeus. Put shortly:
as §2

Assay [9] in a line: Inhibition of viral RNA levels in HTNV76-118-infected Vero E6 cells at 10 ug/ml. In kind it is functional, Hantaan virus. Conditions: Orthohantavirus hantanense, 76-118, Vero.
Assay [10] concerns Vero. The experiment in a line: Decrease in GTP level in Vero E6 cells at 2.5 ug/ml. It is filed as functional, Chlorocebus sabaeus. More on the design: scale not given: the % may be the effect or the level left. The gist of the method: as §1
The test system of assay [11] is Vero. The experiment in a line: Effect on metabolism of 10 ug/ml RBV in Vero E6 cells assessed as RBV-MP concentration at 1 ug/ml after 24 h. It is filed as functional, Chlorocebus sabaeus. Put shortly: as §2
Assay [12] deals with Vero. Nature of the assay: Effect on metabolism of 10 ug/ml RBV in Vero E6 cells assessed as RBV-MP concentration at 2 ug/ml after 24 h. In kind it is functional, Chlorocebus sabaeus. Put shortly: as §2
Assay [13] deals with Vero. Nature of the assay: Effect on metabolism of 10 ug/ml RBV in Vero E6 cells assessed as RBV-MP concentration at 5 ug/ml after 24 h. In kind it is functional, Chlorocebus sabaeus. The gist of the method: as §2
Assay [14] deals with Vero. Nature of the assay: Effect on metabolism of 40 ug/ml RBV in Vero E6 cells assessed as RBV-MP concentration at 1 ug/ml after 24 h. It is filed as functional, Chlorocebus sabaeus. The gist of the method:
as §2

Assay [15] concerns Vero. The experiment in a line: Effect on metabolism of 40 ug/ml RBV in Vero E6 cells assessed as RBV-MP concentration at 2 ug/ml after 24 h. It is filed as functional, Chlorocebus sabaeus. Put shortly:
as §2

The subject of assay [16] is Vero. The experiment in a line: Effect on metabolism of 40 ug/ml RBV in Vero E6 cells assessed as RBV-MP concentration at 5 ug/ml after 24 h. It is filed as functional, Chlorocebus sabaeus. The gist of the method:
as §2

Assay [17] deals with Vero. The experiment in a line: Effect on metabolism of 10 ug/ml RBV in Vero E6 cells assessed as RBV-TP concentration at 1 ug/ml after 24 h. It is filed as functional, Chlorocebus sabaeus. The gist of the method: as §2
In assay [18] the test system is Vero. The experiment in a line: Effect on metabolism of 10 ug/ml RBV in Vero E6 cells assessed as RBV-TP concentration at 2 ug/ml after 24 h. It is filed as functional, Chlorocebus sabaeus. The gist of the method:
as §2

For assay [19], the system named is Vero. Nature of the assay: Effect on metabolism of 10 ug/ml RBV in Vero E6 cells assessed as RBV-TP concentration at 5 ug/ml after 24 h. It is filed as functional, Chlorocebus sabaeus. The gist of the method: as §2
The test system of assay [20] is Vero. The experiment in a line: Effect on metabolism of 40 ug/ml RBV in Vero E6 cells assessed as RBV-TP concentration at 1 ug/ml after 24 h. In kind it is functional, Chlorocebus sabaeus. Put shortly: as §2
Assay [21] relates to Vero. The experiment in a line: Effect on metabolism of 40 ug/ml RBV in Vero E6 cells assessed as RBV-TP concentration at 2 ug/ml after 24 h. It is filed as functional, Chlorocebus sabaeus. Put shortly: as §2
Assay [22] relates to Vero. Nature of the assay: Effect on metabolism of 40 ug/ml RBV in Vero E6 cells assessed as RBV-TP concentration at 5 ug/ml after 24 h. In kind it is functional, Chlorocebus sabaeus. The gist of the method:
as §2

Assay [23] relates to Vero. The experiment in a line: Decrease in GTP level in Vero E6 cells at 40 ug/ml after 24 h. It is filed as functional, Chlorocebus sabaeus. Further details: scale not given: the % may be the effect or the level left.
Assay [24] can be described thus: Inhibition of viral RNA levels in HTNV 76-118-infected Vero E6 cells at 40 ug/ml after 3 days. Conditions: Orthohantavirus hantanense, 76-118, Vero, 72 h. It is filed as functional, Hantaan virus.
The nature of assay [25]: Inhibition of viral RNA levels in HTNV76-118-infected Vero E6 cells at 0.5 ug/ml. It is filed as functional, Hantaan virus. Conditions: Orthohantavirus hantanense, 76-118, Vero.
Assay [26] deals with Vero. Nature of the assay: Decrease in GTP level in Vero E6 cells at 10 ug/ml. In kind it is functional, Chlorocebus sabaeus. More on the design: scale not given: the % may be the effect or the level left. Put shortly: as §1
In assay [27] the test system is Vero. The experiment in a line: RBV metabolism in Vero E6 cells assessed as RBV-MP concentration at 10 ug/ml after 24 h. In kind it is functional, Chlorocebus sabaeus. Put shortly:
as §2

The subject of assay [28] is Vero. The experiment in a line: RBV metabolism in Vero E6 cells assessed as RBV-MP concentration at 40 ug/ml after 24 h. In kind it is functional, Chlorocebus sabaeus. The gist of the method: as §2
Assay [29] concerns Vero. The experiment in a line: RBV metabolism in Vero E6 cells assessed as RBV-TP concentration at 10 ug/ml after 24 h. It is filed as functional, Chlorocebus sabaeus. The gist of the method:
as §2

The test system of assay [30] is Vero. The experiment in a line: RBV metabolism in Vero E6 cells assessed as RBV-TP concentration at 40 ug/ml after 24 h. It is filed as functional, Chlorocebus sabaeus. Put shortly:
as §2

The test system of assay [31] is Vero. Nature of the assay: Decrease in GTP level in Vero E6 cells at 40 ug/ml after 4 h. In kind it is functional, cell-based. Conditions: Chlorocebus sabaeus. The gist of the method: as §1

On to `Nc1nc2c(ncn2[C@@H]2O[C@H](CO)[C@@H](O)[C@H]2O)c(=O)[nH]1` [GUANOSINE], for which the outcome with Vero [1], with Vero [2] and with Vero [3] was Active. In addition, the Activity in the assay on Vero [4] is reported as 145%; in the assay on Vero [5] it was 1.9 pmol; in the assay on Vero [6], 8.6 pmol; with Vero [7] it was 14 pmol; in the assay on Vero [8], 65 pmol.
Turning to `COc1c(C)c2c(c(O)c1C/C=C(\C)CCC(=O)O)C(=O)OC2` [MYCOPHENOLIC ACID], the inhibition at 10 µg/mL in assay [9] is -70%. In addition, the Activity was 90% in the assay with Vero [10]; 1.3 pmol in the assay with Vero [11]; 1.3 pmol in the assay with Vero [12]; 1.2 pmol in the assay with Vero [13]; 4.2 pmol with Vero [14]; 3.8 pmol with Vero [15]. The Activity with Vero [16] was 3.9 pmol; in the assay with Vero [17], 7.8 pmol; in the assay with Vero [18], 6.8 pmol; with Vero [19], 7 pmol; with Vero [20], 26 pmol; with Vero [21] it was 27 pmol. The Activity is given as 26 pmol with Vero [22] and 80% with Vero [23].
For the compound `NC(=O)c1ncn([C@@H]2O[C@H](CO)[C@@H](O)[C@H]2O)n1` [RIBAVIRIN], the inhibition at 40 µg/mL in [24] came out at 99.9%. For the same compound, in [25], the inhibition at 0.5 µg/mL is -80%. The Activity with Vero [26] worked out at 40%; with Vero [27], 1.1 pmol; in the assay with Vero [28] it was 3.2 pmol; in the assay with Vero [29], 6.5 pmol; in the assay on Vero [30], 22 pmol; in the assay on Vero [23], 50%. Moreover, the result in the assay with Vero [31] was Active.

For the origin of these results see ChEMBL document CHEMBL1142140, “Activity of ribavirin against Hantaan virus correlates with production of ribavirin-5'-triphosphate, not with inhibition of IMP dehydrogenase” (2007).
